Common to all, as to assay type: cell-based
Assay [1] has as its target Nitric oxide synthase, inducible (Homo sapiens, UniProt P35228). Description: Inhibition of human iNOS expressed in HEK293 cells assessed as NO production by transient transfection assay. The gist of the method:
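HEK293 cells grown to ~70% confluence in DMEM/10% FBS with pen/strep. Cells transiently transfected with 10 µg human or murine iNOS plasmid (Fugene 6), 4 h at 37 °C, 10% CO2. Trypsinized, plated at 5 × 10⁵ cells/mL and dosed at once; 1400W 100 µM final as positive control. After 18 h, NO read as DAN fluorescence (10 µg/mL, 20 min RT, then NaOH). EC50 from 3 runs, 10-point curves, n = 8/point.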

The next assay addresses T1, Nitric oxide synthase 3 (Homo sapiens, UniProt P29474).
T1 sequence (P29474 whole entry): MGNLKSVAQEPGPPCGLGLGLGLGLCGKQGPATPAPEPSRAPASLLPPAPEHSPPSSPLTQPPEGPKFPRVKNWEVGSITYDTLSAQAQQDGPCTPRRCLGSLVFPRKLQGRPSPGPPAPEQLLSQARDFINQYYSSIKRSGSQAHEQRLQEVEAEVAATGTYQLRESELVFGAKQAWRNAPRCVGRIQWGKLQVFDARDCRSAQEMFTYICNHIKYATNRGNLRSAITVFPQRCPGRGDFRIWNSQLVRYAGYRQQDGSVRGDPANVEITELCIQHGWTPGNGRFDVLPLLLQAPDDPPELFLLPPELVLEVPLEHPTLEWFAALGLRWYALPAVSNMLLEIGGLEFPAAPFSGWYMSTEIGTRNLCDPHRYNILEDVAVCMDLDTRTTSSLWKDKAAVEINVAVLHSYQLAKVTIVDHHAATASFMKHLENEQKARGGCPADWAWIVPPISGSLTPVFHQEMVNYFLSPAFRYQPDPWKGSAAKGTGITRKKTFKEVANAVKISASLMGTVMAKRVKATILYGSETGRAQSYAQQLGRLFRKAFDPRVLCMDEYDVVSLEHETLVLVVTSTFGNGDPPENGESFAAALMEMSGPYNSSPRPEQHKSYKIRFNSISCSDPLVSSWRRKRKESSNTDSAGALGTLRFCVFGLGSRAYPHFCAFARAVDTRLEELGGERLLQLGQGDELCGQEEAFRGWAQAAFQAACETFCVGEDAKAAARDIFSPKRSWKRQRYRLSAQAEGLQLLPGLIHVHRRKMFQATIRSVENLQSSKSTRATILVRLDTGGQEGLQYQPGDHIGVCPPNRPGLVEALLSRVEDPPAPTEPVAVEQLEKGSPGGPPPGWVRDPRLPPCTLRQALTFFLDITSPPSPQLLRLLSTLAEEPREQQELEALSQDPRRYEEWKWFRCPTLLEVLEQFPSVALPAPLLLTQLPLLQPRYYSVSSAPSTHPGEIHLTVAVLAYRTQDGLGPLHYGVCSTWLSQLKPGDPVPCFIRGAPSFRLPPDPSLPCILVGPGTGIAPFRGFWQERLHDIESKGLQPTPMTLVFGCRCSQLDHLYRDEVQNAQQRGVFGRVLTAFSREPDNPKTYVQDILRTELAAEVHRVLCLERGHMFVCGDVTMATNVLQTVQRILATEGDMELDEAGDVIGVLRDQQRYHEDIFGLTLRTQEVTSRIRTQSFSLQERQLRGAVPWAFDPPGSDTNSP
In words: Inhibition of human eNOS expressed in HEK293 cells assessed as NO production by transient transfection assay. The gist of the method:
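HEK293 cells grown to ~70% confluence in DMEM/10% FBS with pen/strep, transfected with 15 µg human eNOS plasmid plus Fugene 6 (3:1 µL:µg), 4 h at 37 °C, 10% CO2. Cells replated at 5 × 10⁵/mL, compound added at once, 24 h incubation, then A23187 (83 nM final). After 18 h, NO read by DAN fluorescence.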

The target in assay [2] is T2, Nitric oxide synthase 1 (Homo sapiens, UniProt P29475). In words: Inhibition of human nNOS expressed in HEK293 cells assessed as NO production at 10 uM by transient transfection assay relative to BBS-4. Put shortly: (§1)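 HEK293 cells transiently transfected with human eNOS (15 µg plasmid) or nNOS (10 µg plasmid), Fugene 6 at 3:1 µL:µg, 4 h at 37 °C, 10% CO2. Plated at 5 × 10⁵ cells/mL with compound; SEITU 100 µM final as positive control. After 24 h, activated with A23187 (83 nM final, eNOS) or ionomycin (30 µM final, nNOS). After 18 h more, NO read by DAN fluorescence. Inhibition is relative to the maximal inhibition by the control dimerization inhibitor. 3 runs, 10-point curves, n = 3/point.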

For assay [3], the target named is T3, Nitric oxide synthase 3 (Homo sapiens) (UniProt P29474).
T3 sequence (whole entry): T1 sequence (P29474 whole entry)
Description: Inhibition of human eNOS expressed in HEK293 cells assessed as NO production at 100 uM by transient transfection assay relative to BBS-4. The gist of the method: as §1

For assay [4], the target named is T2, Nitric oxide synthase 1. Description: Inhibition of human nNOS expressed in HEK293 cells assessed as NO production by transient transfection assay.

Nitric oxide synthase, inducible, sequence (P35228 whole entry): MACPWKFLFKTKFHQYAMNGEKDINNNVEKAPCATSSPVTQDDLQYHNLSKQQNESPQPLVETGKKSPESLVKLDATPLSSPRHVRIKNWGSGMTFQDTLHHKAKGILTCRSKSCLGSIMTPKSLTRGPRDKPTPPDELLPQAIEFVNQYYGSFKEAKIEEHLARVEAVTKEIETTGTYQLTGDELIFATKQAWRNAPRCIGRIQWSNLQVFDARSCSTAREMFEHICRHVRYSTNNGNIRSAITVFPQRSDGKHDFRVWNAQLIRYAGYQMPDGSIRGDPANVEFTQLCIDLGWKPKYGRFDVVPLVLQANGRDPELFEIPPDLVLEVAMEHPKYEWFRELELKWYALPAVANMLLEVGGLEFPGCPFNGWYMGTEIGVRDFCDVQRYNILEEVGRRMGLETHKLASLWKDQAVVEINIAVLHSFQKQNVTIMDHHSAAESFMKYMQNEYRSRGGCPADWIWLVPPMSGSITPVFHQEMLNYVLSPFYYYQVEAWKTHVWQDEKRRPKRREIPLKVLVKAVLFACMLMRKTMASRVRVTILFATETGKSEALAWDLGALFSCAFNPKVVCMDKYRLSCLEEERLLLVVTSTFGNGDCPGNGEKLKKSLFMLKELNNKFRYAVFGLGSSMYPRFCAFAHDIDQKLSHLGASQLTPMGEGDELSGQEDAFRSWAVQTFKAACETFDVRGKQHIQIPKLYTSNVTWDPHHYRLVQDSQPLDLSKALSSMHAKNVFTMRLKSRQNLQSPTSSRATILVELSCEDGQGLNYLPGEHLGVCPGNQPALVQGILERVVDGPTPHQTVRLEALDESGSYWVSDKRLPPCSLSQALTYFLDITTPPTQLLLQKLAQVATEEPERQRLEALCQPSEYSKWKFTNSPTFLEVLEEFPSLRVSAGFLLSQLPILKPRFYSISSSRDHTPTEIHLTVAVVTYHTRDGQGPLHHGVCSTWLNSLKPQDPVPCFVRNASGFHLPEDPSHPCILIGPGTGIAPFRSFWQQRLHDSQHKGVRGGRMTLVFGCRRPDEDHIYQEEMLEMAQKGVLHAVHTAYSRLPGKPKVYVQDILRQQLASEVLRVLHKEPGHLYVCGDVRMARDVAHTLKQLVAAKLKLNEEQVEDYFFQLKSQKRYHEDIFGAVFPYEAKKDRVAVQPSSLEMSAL
T2 sequence (P29475 whole entry): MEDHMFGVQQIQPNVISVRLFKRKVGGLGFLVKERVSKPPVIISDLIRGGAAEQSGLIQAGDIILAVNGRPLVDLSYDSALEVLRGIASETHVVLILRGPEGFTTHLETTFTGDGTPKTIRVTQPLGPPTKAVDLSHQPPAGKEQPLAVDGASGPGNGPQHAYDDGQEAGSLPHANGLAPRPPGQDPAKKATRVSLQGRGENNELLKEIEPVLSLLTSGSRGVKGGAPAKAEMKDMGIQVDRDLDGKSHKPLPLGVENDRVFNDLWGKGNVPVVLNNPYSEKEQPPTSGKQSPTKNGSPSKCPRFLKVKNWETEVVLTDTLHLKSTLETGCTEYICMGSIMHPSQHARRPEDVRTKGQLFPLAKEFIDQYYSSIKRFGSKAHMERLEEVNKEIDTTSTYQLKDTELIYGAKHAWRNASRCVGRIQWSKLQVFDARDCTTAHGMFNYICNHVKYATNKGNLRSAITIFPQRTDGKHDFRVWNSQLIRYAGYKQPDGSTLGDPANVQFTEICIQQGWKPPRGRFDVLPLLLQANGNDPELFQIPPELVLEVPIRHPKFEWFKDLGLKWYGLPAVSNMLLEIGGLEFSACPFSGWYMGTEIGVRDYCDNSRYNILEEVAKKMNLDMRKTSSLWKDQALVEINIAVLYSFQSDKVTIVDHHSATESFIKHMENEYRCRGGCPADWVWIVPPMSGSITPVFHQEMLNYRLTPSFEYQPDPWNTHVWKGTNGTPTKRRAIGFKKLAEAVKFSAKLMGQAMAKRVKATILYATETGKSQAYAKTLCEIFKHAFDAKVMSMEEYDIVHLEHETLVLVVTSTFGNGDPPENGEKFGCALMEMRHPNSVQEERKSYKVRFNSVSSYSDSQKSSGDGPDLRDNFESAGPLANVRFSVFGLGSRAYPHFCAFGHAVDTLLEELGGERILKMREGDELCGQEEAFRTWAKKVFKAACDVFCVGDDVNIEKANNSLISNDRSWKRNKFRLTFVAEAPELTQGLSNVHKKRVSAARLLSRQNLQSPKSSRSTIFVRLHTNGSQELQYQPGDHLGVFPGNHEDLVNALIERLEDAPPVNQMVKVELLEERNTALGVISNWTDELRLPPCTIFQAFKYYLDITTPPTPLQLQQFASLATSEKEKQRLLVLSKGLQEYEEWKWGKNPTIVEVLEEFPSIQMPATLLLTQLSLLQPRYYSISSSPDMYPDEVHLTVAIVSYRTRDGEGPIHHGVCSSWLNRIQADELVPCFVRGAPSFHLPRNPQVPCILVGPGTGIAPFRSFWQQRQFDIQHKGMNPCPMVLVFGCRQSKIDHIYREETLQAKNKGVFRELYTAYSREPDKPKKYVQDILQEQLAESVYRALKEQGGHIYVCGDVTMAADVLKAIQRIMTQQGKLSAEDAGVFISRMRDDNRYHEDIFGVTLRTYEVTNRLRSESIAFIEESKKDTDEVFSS

As for `Cc1ncsc1C(=O)N(Cc1cc(=O)[nH]c2c(F)cccc12)c1ccc(Cl)cc1`, the figures for the EC50 (in assay [1]; at Nitric oxide synthase 3; on Nitric oxide synthase 1 [4]) were 0.24 µM, more than 100 µM and more than 10 µM, respectively. Further, the inhibition (at Nitric oxide synthase 1 [2]; in assay [3]) was less than 50% in each case.

`Cc1ncsc1C(=O)N(Cc1cc(=O)[nH]c2ccc(F)cc12)c1cccc(Cl)c1`: the EC50 (usually the concentration that produces a half-maximal response) is 0.3 µM in assay [1], more than 100 µM on Nitric oxide synthase 3 and more than 10 µM at Nitric oxide synthase 1 [4]. In addition, the inhibition (at Nitric oxide synthase 1 [2]; in assay [3]) was less than 50% each time.

Regarding `Cc1ncsc1C(=O)N(Cc1cc(=O)[nH]c2c(Cl)cccc12)c1cccc(Cl)c1`, the figures for the EC50 (in assay [1]; on Nitric oxide synthase 3; on Nitric oxide synthase 1 [4]) were 1.3 µM, more than 100 µM and more than 10 µM, respectively. Besides, the inhibition (at Nitric oxide synthase 1 [2]; in assay [3]) was less than 50% in each case.

As for `O=C(c1ccco1)N(Cc1cc(=O)[nH]c2ccccc12)c1ccccc1`, the EC50 is 1.3 µM in assay [1], more than 100 µM on Nitric oxide synthase 3 and more than 10 µM at Nitric oxide synthase 1 [4]. The inhibition (at Nitric oxide synthase 1 [2]; in assay [3]) was less than 50% in each case.

For the compound `Cc1cnccc1C(=O)N(Cc1cc(=O)[nH]c2c(F)cccc12)c1cccc(Cl)c1`, the EC50 in assay [1] worked out at 0.089 µM; on Nitric oxide synthase 3 it was 13 µM; at Nitric oxide synthase 1 [4], 2.1 µM.

Turning to `Cc1ncsc1C(=O)N(Cc1cc(=O)oc2c(F)cccc12)c1cccc(Cl)c1`, the EC50 in assay [1] was determined as 2 µM.

As for `Cc1ncsc1C(=O)N(Cc1cncc2c(F)cccc12)c1cccc(Cl)c1`, in assay [1], the EC50 was found to be 0.76 µM.

As for `Cc1ncsc1C(=O)N(Cc1cc(=O)[nH]c2ccccc12)c1cccc(Cl)c1`, the EC50 is 0.17 µM in assay [1], more than 100 µM at Nitric oxide synthase 3 and more than 10 µM on Nitric oxide synthase 1 [4]. Besides, the inhibition (on Nitric oxide synthase 1 [2]; in assay [3]) was less than 50% each time.

For `Cc1ncsc1C(=O)N(Cc1cc(=O)[nH]c2c(F)cccc12)c1cccc(F)c1`, the EC50 amounted to 0.062 µM in assay [1] and 15 µM on Nitric oxide synthase 3.

Turning to `Cc1noc(C)c1C(=O)N(Cc1cc(=O)[nH]c2c(F)cccc12)c1cccc(Cl)c1`, the EC50 amounted to 0.016 µM in assay [1], 6.8 µM at Nitric oxide synthase 3 and 0.5 µM at Nitric oxide synthase 1 [4].

Turning to `COc1cccc(N(Cc2cc(=O)[nH]c3c(F)cccc23)C(=O)c2scnc2C)c1`, the EC50 in assay [1] was 0.99 µM; on Nitric oxide synthase 3 it was more than 100 µM; at Nitric oxide synthase 1 [4], more than 10 µM. For the same compound, the inhibition (on Nitric oxide synthase 1 [2]; in assay [3]) was less than 50% in each case.

Consider `Cc1ncsc1C(=O)N(Cc1cc(=O)[nH]c2cc(F)ccc12)c1cccc(Cl)c1`, for which the EC50 worked out at 0.053 µM in assay [1], 33 µM at Nitric oxide synthase 3 and 3.4 µM on Nitric oxide synthase 1 [4].

For `Cc1ncccc1C(=O)N(Cc1cc(=O)[nH]c2c(F)cccc12)c1cccc(Cl)c1`, the EC50 is 0.35 µM in assay [1], more than 100 µM at Nitric oxide synthase 3 and 7.9 µM at Nitric oxide synthase 1 [4]. The inhibition (in general, the share of the control response that was lost under treatment) in assay [3] was less than 50%.

Take `Cc1ncsc1C(=O)N(Cc1cncc2c(F)c(F)ccc12)c1cccc(Cl)c1`: the figures for the EC50 (in assay [1]; on Nitric oxide synthase 3; on Nitric oxide synthase 1 [4]) were 0.2 µM, 37 µM and more than 10 µM, respectively. At Nitric oxide synthase 1 [2], the inhibition was less than 50%.

For the compound `Cc1cccnc1C(=O)N(Cc1cc(=O)[nH]c2c(F)cccc12)c1cccc(Cl)c1`, the EC50 was 0.42 µM in assay [1], more than 100 µM at Nitric oxide synthase 3 and 4.1 µM at Nitric oxide synthase 1 [4]. Also, the inhibition in assay [3] is less than 50%.

For the compound `Cc1ncsc1C(=O)N(Cc1cc(=O)[nH]c2c(F)cccc12)c1ccccc1Cl`, the values for the EC50 (in assay [1]; on Nitric oxide synthase 3; on Nitric oxide synthase 1 [4]) were 13 µM, more than 100 µM and more than 10 µM, respectively. The inhibition (on Nitric oxide synthase 1 [2]; in assay [3]) was less than 50% each time.

For `Cc1ncsc1C(=O)N(Cc1cc(=O)[nH]c2c1CCCC2)c1cccc(Cl)c1`, the EC50 in assay [1] is 1.14 µM.

In the case of `Cc1ncsc1C(=O)N(Cc1cc(=O)oc2c(F)c(F)ccc12)c1cccc(Cl)c1`, in assay [1], the EC50 came out at 0.84 µM.

On to `O=C(c1cncs1)N(Cc1cc(=O)[nH]c2c(F)cccc12)c1cccc(Cl)c1`, for which the EC50 in assay [1] was 0.053 µM; at Nitric oxide synthase 3, more than 100 µM. Besides, the inhibition in assay [3] was less than 50%.

`Cc1ncsc1C(=O)N(Cc1cc(=O)[nH]c2c(F)cccc12)c1cccc(C#N)c1`: the 50% effective concentration (EC50) was 0.056 µM in assay [1], more than 100 µM on Nitric oxide synthase 3 and 2.7 µM at Nitric oxide synthase 1 [4]. The inhibition on Nitric oxide synthase 1 [2] was 2.7%; in assay [3], less than 50%.

As to `Cc1ncsc1C(=O)N(Cc1cc(=O)[nH]c2ccccc12)c1ccccc1`, the EC50 in assay [1] was 0.5 µM; at Nitric oxide synthase 3, more than 100 µM; on Nitric oxide synthase 1 [4] it was more than 10 µM. Further, the inhibition (on Nitric oxide synthase 1 [2]; in assay [3]) was less than 50% throughout.

On to `Cc1ncsc1C(=O)N(Cc1cc(=O)[nH]c2cccc(F)c12)c1cccc(Cl)c1`, for which the EC50 in assay [1] was 0.5 µM; at Nitric oxide synthase 3, more than 100 µM; at Nitric oxide synthase 1 [4], more than 10 µM. The inhibition (at Nitric oxide synthase 1 [2]; in assay [3]) was less than 50% throughout.

Regarding `O=C(C1CCCC1)N(Cc1cc(=O)[nH]c2c(F)cccc12)c1cccc(Cl)c1`, the EC50 in assay [1] is 0.77 µM; on Nitric oxide synthase 3, more than 100 µM; at Nitric oxide synthase 1 [4] it was 10.3 µM. The inhibition in assay [3] is less than 50%.

With `Cc1cccc(N(Cc2cc(=O)[nH]c3c(F)cccc23)C(=O)c2scnc2C)c1`, the EC50 in assay [1] was 0.1 µM; on Nitric oxide synthase 3, more than 100 µM; at Nitric oxide synthase 1 [4], more than 10 µM. The inhibition (at Nitric oxide synthase 1 [2]; in assay [3]) was less than 50% each time.

For `O=C(c1ccco1)N(Cc1cc(=O)[nH]c2c(F)cccc12)c1ccccc1`, the EC50 in assay [1] was 1.1 µM; on Nitric oxide synthase 3, more than 100 µM; at Nitric oxide synthase 1 [4], more than 10 µM. Besides, the inhibition (at Nitric oxide synthase 1 [2]; in assay [3]) was less than 50% in each case.

On to `Cc1ccncc1C(=O)N(Cc1cc(=O)[nH]c2c(F)cccc12)c1cccc(Cl)c1`, for which the EC50 amounted to 0.049 µM in assay [1], 41 µM on Nitric oxide synthase 3 and 2.2 µM on Nitric oxide synthase 1 [4].

As to `Cc1ncsc1C(=O)N(Cc1cc(=O)[nH]c2c(F)cccc12)c1ccccc1`, the EC50 in assay [1] is 0.2 µM; at Nitric oxide synthase 3, more than 100 µM; on Nitric oxide synthase 1 [4], more than 10 µM. Besides, the inhibition (on Nitric oxide synthase 1 [2]; in assay [3]) was less than 50% in each case.

For the origin of these results see ChEMBL document CHEMBL1138485, “Discovery of inducible nitric oxide synthase (iNOS) inhibitor development candidate KD7332, part 1: Identification of a novel, potent, and selective series of quinolinone iNOS dimerization inhibitors that are orally active in rodent pain models” (J Med Chem, 2009).
